According to ChEMBL document CHEMBL1795297, “Design, synthesis and molecular docking studies of novel triazole as antifungal agent” (2011):
Values after ≈ are worked out from the molar mass of the structure shown.

What was measured:
Format in all cases: functional
[1] = tested on: Candida albicans; assay: Antifungal activity against Candida albicans ATCC Y0109 after 24 hrs by micro-broth dilution method; settings: ATCC Y0109, 24 h
Summary of the method: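 ATCC quality-control strain, tested in every assay. NCCLS M27-A2 broth microdilution. Compounds were dissolved in DMSO, serially diluted in growth medium, inoculated and incubated at 35 °C, with growth read at 24 h. MIC80 is the first well with about 80% growth reduction relative to the drug-free control. Each test was run three times and the mean of replicates taken.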

[2] = tested on: Cryptococcus neoformans; assay: Antifungal activity against Cryptococcus neoformans ATCC BLS108 after 72 hrs by micro-broth dilution method; settings: ATCC BLS108, 72 h
Summary of the method: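 Quality-control ATCC strain included in each assay. Microbroth dilution per NCCLS M27-A2. DMSO-dissolved compounds were serially diluted in growth medium, inoculated and held at 35 °C, with MIC read at 72 h. MIC80 is the first well showing about 80% growth reduction versus the drug-free well. Tests were done in triplicate and the mean reported.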

[3] = tested on: Aspergillus fumigatus; assay: Antifungal activity against Aspergillus fumigatus clinical isolate by micro-broth dilution method
Summary of the method: (§1)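 Clinical isolate. MIC by broth microdilution following the NCCLS M27-A2 reference method for yeasts. Compounds were dissolved in DMSO, serially diluted in growth medium, inoculated and incubated at 35 °C. MIC80 is the first well with about 80% less growth than the drug-free well. Each test was run three times and the mean of replicates reported.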

[4] = tested on: Candida albicans; assay: Ratio of voriconazole MIC80 to compound MIC80 for Candida albicans ATCC Y0109
[5] = tested on: Candida parapsilosis; assay: Antifungal activity against Candida parapsilosis clinical isolate by micro-broth dilution method; settings: Lodderomyces parapsilosis; summary of the method: as §1
[6] = tested on: Candida tropicalis; assay: Antifungal activity against Candida tropicalis clinical isolate by micro-broth dilution method; summary of the method: as §1
[7] = tested on: Trichophyton rubrum; assay: Antifungal activity against Trichophyton rubrum clinical isolate by micro-broth dilution method; summary of the method: as §1
[8] = Antifungal activity against Fonsecaea compacta clinical isolate by micro-broth dilution method; summary of the method: as §1
[9] = tested on: Nannizzia gypsea; assay: Antifungal activity against Microsporum gypseum clinical isolate by micro-broth dilution method; summary of the method: as §1

SMILES | MIC80 [1] [mg/L] | MIC80 [2] [mg/L] | MIC80 [3] [mg/L] | MIC80 [5] [mg/L] | MIC80 [6] [mg/L] | MIC80 [7] [mg/L] | MIC80 [8] [mg/L] | MIC80 [9] [mg/L] | Ratio [4]
CCC(=O)Nc1ccc(N2CCN(CC(O)(Cn3cncn3)c3ccc(F)cc3F)CC2)c(C(F)(F)F)c1 (stereo unspecified) | 0.25 (≈ 0.464 µM) | 1 (≈ 1.86 µM) | 16 (≈ 29.7 µM) | 1 (≈ 1.86 µM) | 0.25 (≈ 0.464 µM) | 1 (≈ 1.86 µM) | 4 (≈ 7.43 µM) | 1 (≈ 1.86 µM) | –
CCCCCCC(=O)Nc1ccc(N2CCN(CC(O)(Cn3cncn3)c3ccc(F)cc3F)CC2)c(C(F)(F)F)c1 (stereo unspecified) | 1 (≈ 1.68 µM) | 1 (≈ 1.68 µM) | > 64 | 4 (≈ 6.73 µM) | 4 (≈ 6.73 µM) | 4 (≈ 6.73 µM) | 16 (≈ 26.9 µM) | 4 (≈ 6.73 µM) | –

Now from value to compound, other results behind:

MIC80 [1] [mg/L] | MIC80 [2] [mg/L] | MIC80 [3] [mg/L] | MIC80 [5] [mg/L] | MIC80 [6] [mg/L] | MIC80 [7] [mg/L] | MIC80 [8] [mg/L] | MIC80 [9] [mg/L] | SMILES | Ratio [4]
0.00097 (≈ 0.00158 µM) | 0.25 (≈ 0.408 µM) | 4 (≈ 6.53 µM) | – | – | – | – | – | O=C(/C=C/c1ccccc1)Nc1ccc(N2CCN(CC(O)(Cn3cncn3)c3ccc(F)cc3F)CC2)c(C(F)(F)F)c1 (stereo unspecified) | 16
0.25 (≈ 0.441 µM) | 1 (≈ 1.76 µM) | > 64 | 1 (≈ 1.76 µM) | 1 (≈ 1.76 µM) | 4 (≈ 7.06 µM) | 4 (≈ 7.06 µM) | 0.25 (≈ 0.441 µM) | CC(C)(C)C(=O)Nc1ccc(N2CCN(CC(O)(Cn3cncn3)c3ccc(F)cc3F)CC2)c(C(F)(F)F)c1 (stereo unspecified) | –
0.0625 (≈ 0.119 µM) | 0.25 (≈ 0.477 µM) | > 64 | 0.25 (≈ 0.477 µM) | 0.25 (≈ 0.477 µM) | 1 (≈ 1.91 µM) | 1 (≈ 1.91 µM) | 1 (≈ 1.91 µM) | CC(=O)Nc1ccc(N2CCN(CC(O)(Cn3cncn3)c3ccc(F)cc3F)CC2)c(C(F)(F)F)c1 (stereo unspecified) | –
